Measured values reported in ChEMBL document CHEMBL4325867, “Synthesis and biological evaluation of novel H6 analogues as drug resistance reversal agents” (Eur J Med Chem, 2019).
Calls of active or inactive are those of the source. No cut-off for these calls is given here.

Assays:
[1] = target: T1, ATP-dependent translocase ABCB1 (Homo sapiens, UniProt P08183); test: Reversal of P-gp-mediated drug resistance in human KBV cells assessed as potentiation of paclitaxel-induced cytotoxicity by measuring cell survival at 5 uM after 72 hrs by MTT assay (reference value: 98 +/- 19%); type: cell-based
[2] = n-octanol/aqueous buffer solution partition coefficient, log P of the compound at pH 6.8 after 4 hrs by HPLC method; type: physicochemical
Procedure, shortened: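 Shake-flask partition between n-octanol and pH 6.8 buffer at a 1:1 ratio, room temperature, shaken 4 h. Compound concentration in each phase measured by HPLC.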

[3] = Potentiation of paclitaxel-induced antitumor activity against human KBV cells xenografted in nude mouse assessed as tumor weight at […] cotreated with 30 mg/kg paclitaxel relative to control; type: functional
[4] = Cytotoxicity against human KBV cells assessed as cell survival at 5 uM after 72 hrs by MTT assay relative to control; type: cell-based; conditions: read-out: Survival
Procedure, shortened: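 KBV cells (RPMI-1640 with 10% heat-inactivated FCS, 37 °C, 5% CO2, log-phase) were seeded in 96-well plates and exposed to compound alone at 5 µM for 72 h. MTT was added and incubated, then DMSO was added. OD was read at 570 nm and survival rate was calculated.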

[5] = target: T1, ATP-dependent translocase ABCB1; test: Reversal of P-gp-mediated drug resistance in human KBV cells assessed as potentiation of paclitaxel-induced cytotoxicity by measuring reduction in paclitaxel IC50 by MTT assay; type: cell-based
[6] = target: T1, ATP-dependent translocase ABCB1; test: Reversal of P-gp-mediated drug resistance in human KBV cells assessed as potentiation of paclitaxel-induced cytotoxicity by measuring fold reduction in paclitaxel IC50 at 10 uM after 72 hrs by MTT assay relative to paclitaxel alone; type: cell-based
Procedure, shortened: (§1)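 KBV cells cultured in RPMI-1640 with 10% heat-inactivated fetal calf serum at 37°C, 5% CO2, and used in log phase. Seeded in 96-well plates. Exposed to paclitaxel with or without modulator (5 or 10 µM) for 24, 48 or 72 h. MTT added, formazan dissolved in DMSO, OD read at 570 nm. Survival rate used to derive paclitaxel IC50. RF taken as the fold reduction of IC50 relative to paclitaxel alone.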

[7] = target: T1, ATP-dependent translocase ABCB1; test: Reversal of P-gp-mediated drug resistance in human KBV cells assessed as potentiation of paclitaxel-induced cytotoxicity by measuring fold reduction in paclitaxel IC50 at 5 uM after 72 hrs by MTT assay relative to paclitaxel alone; type: cell-based; procedure, shortened: as §1
[8] = target: T1, ATP-dependent translocase ABCB1; test: Reversal of P-gp-mediated drug resistance in human KBV cells assessed as potentiation of paclitaxel-induced cytotoxicity by measuring fold reduction in paclitaxel IC50 at 5 uM after 24 hrs by MTT assay; type: cell-based; procedure, shortened: as §1
[9] = target: T1, ATP-dependent translocase ABCB1; test: Reversal of P-gp-mediated drug resistance in human KBV cells assessed as potentiation of paclitaxel-induced cytotoxicity by measuring fold reduction in paclitaxel IC50 at 10 uM after 24 hrs by MTT assay; type: cell-based; procedure, shortened: as §1
[10] = target: T1, ATP-dependent translocase ABCB1; test: Reversal of P-gp-mediated drug resistance in human KBV cells assessed as potentiation of paclitaxel-induced cytotoxicity by measuring fold reduction in paclitaxel IC50 at 5 uM after 48 hrs by MTT assay; type: cell-based; procedure, shortened: as §1
[11] = target: T1, ATP-dependent translocase ABCB1; test: Reversal of P-gp-mediated drug resistance in human KBV cells assessed as potentiation of paclitaxel-induced cytotoxicity by measuring fold reduction in paclitaxel IC50 at 10 uM after 48 hrs by MTT assay; type: cell-based; procedure, shortened: as §1
[12] = target: T1, ATP-dependent translocase ABCB1; test: Inhibition of P-gp-mediated Rhodamine-123 efflux in human KBV cells assessed as Rhodamine-123 accumulation preincubated for 2 hrs followed by Rhodamine-123 addition measured after 30 mins by flow cytometry; type: cell-based; conditions: 0.5 h
[13] = target: T1, ATP-dependent translocase ABCB1; test: Reversal of P-gp-mediated drug resistance in human KBV cells assessed as potentiation of paclitaxel-induced cell cycle arrest by measuring accumulation at G2/M phase at 10 uM after 24 hrs by propidium iodide staining based flow cytometry
Procedure, shortened: (§2)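 KBV cells plated in 6-well plates overnight, then treated for 24 h at 10 µM alongside paclitaxel. Cells fixed in 70% ethanol overnight at -20 °C, washed in PBS, and stained 30 min with PI/RNase A. Flow cytometry gave the cell-cycle distribution, with sub-G1 taken as apoptotic cells. Mean ± SD, n = 3.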

[14] = target: T1, ATP-dependent translocase ABCB1; test: Reversal of P-gp-mediated drug resistance in human KBV cells assessed as potentiation of paclitaxel-induced cell cycle arrest by measuring accumulation at sub-G1 phase at 10 uM after 24 hrs by propidium iodide staining based flow cytometry; procedure, shortened: as §2
[15] = Solubility of the compound in water; type: physicochemical; conditions: buffer
[16] = Cytotoxicity against human KBV cells xenografted in Balb/c nude mouse assessed as tumor growth inhibition at 50 mg/kg, po via gavage; type: organism-based; conditions: in vivo
Procedure, shortened: (§3)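 Male BALB/c nude mice, 6−8 weeks old, given 5 × 10^6 KBV cells subcutaneously in the dorsal region. Randomized once tumors reached about 100-200 mm3, five per group: control, paclitaxel 30 mg/kg, test agent 50 mg/kg, or the combination. Paclitaxel given i.p. twice a week; test agent by gavage. Tumor growth measured every three days; tumors excised and weighed at the end.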

Homo sapiens = test: Potentiation of paclitaxel-induced antitumor activity against human KBV cells xenografted in Balb/c nude mouse assessed as tumor growth inhibition at 50 mg/kg, po via gavage cotreated with 30 mg/kg, ip paclitaxel; type: functional, organism-based; procedure, shortened: as §3
[17] = Toxicity in Balb/c nude mouse xenografted with human KBV cells at 50 mg/kg, po via gavage cotreated with 30 mg/kg, ip paclitaxel; type: organism-based; conditions: in vivo

T1 sequence (P08183 whole entry): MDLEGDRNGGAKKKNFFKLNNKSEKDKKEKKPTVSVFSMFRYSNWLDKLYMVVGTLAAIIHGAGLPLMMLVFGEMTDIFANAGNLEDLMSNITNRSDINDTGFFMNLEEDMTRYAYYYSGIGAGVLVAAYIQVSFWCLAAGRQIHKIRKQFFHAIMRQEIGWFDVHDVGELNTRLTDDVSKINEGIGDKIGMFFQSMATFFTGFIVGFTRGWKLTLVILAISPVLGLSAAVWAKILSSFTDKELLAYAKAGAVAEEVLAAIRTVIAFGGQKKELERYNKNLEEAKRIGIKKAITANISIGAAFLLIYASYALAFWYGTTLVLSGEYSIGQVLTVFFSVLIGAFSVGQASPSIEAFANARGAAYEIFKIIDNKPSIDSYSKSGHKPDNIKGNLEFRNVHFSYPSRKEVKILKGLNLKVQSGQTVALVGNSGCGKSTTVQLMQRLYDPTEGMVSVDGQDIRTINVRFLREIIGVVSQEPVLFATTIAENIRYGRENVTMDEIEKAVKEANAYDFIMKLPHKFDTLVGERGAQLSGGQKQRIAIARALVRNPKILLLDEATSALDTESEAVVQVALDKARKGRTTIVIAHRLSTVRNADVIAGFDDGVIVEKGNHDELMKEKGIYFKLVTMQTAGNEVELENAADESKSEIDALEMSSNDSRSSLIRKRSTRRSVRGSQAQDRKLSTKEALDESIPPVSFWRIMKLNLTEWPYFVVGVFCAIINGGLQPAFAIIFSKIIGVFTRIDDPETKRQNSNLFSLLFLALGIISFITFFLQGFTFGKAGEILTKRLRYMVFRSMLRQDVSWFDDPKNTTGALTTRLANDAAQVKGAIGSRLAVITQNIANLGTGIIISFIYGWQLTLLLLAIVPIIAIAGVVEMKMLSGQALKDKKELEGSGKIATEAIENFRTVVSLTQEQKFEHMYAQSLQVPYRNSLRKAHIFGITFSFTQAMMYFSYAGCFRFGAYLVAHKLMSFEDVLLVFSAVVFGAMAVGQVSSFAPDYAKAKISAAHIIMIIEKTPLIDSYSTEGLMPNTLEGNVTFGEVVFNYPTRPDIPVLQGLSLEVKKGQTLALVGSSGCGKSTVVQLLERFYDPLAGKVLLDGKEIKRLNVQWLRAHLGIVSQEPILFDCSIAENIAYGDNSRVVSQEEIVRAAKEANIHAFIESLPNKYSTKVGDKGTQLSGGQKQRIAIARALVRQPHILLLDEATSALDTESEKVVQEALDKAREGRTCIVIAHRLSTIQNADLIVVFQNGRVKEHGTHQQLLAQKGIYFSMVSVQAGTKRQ

SMILES: CC1(C)CC[C@]2(C(=O)OCc3ccccc3)CC[C@]3(C)C(=CC[C@@H]4[C@@]5(C)Cc6nccnc6[C@@](C)(CO)[C@@H]5CC[C@]43C)[C@@H]2C1
- Survival [1]: 18%
- logD at 4 h [2]: -0.54
- Activity [3]: 42%

SMILES: CN(C)CCCOC(=O)[C@]12CCC(C)(C)C[C@H]1C1=CC[C@@H]3[C@@]4(C)Cc5nccnc5[C@@](C)(CO)[C@@H]4CC[C@@]3(C)[C@]1(C)CC2
- Survival [1]: 10%
- viability at 72 h, 5 µM [4]: 97%
- Activity [5]: Dose-dependent effect and Tde
- fold change (FC) [6]: 250.77
- fold change (FC) [7]: 32.5
- logD at 4 h [2]: -1.25
- fold change (FC) [8]: 77.1
- fold change (FC) [9]: 109.79
- fold change (FC) [10]: 65.92
- fold change (FC) [11]: 81.11
- inhibition (INH) [12]: Dose-dependent effect
- Activity [13]: Active
- Activity [14]: Active
- solubility [15]: Soluble
- TGI [16]: Non-Toxic
- TGI (Homo sapiens): Active
- Activity [17]: Non-Toxic
